Experiment [1] deals with T1, Sodium-dependent dopamine transporter (Rattus norvegicus, UniProt P23977). In words: Inhibitory activity determined for [3H]DA (Dopamine transporter) uptake by striated synaptosomes. It counts as subcellular, Brain.
The target in experiment [2] is T2, Sodium-dependent serotonin transporter (Rattus norvegicus, UniProt P31652). In words: Inhibitory activity against Serotonin transporter was determined for [3H]5-HT (serotonin) uptake by striated synaptosomes. Format: subcellular, Brain.
T2 sequence (P31652 whole entry): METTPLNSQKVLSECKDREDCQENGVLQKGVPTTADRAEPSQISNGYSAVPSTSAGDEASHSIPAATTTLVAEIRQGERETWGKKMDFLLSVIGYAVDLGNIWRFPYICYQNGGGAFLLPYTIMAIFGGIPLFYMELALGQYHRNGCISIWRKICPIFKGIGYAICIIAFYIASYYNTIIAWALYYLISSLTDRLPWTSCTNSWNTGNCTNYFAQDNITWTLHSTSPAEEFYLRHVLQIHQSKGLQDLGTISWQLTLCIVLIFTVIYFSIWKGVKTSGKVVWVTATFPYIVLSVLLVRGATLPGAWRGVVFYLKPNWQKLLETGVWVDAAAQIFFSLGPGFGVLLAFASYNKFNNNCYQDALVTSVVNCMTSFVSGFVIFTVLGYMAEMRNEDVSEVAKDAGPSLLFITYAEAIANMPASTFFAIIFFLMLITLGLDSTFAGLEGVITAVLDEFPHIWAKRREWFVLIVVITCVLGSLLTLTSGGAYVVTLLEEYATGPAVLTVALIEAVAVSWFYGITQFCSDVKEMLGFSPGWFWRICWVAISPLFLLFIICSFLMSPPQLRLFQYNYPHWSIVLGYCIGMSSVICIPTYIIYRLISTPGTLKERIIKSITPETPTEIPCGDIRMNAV
Experiment [3] addresses T1, Sodium-dependent dopamine transporter. The experiment is described as follows: (§1) Inhibitory activity on dopamine transporters of rat striated membranes using [3H]- mazindol. Summed up: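 Striatal membrane homogenate was added to tubes holding drug and about 4 nM [3H]mazindol in Krebs-Ringer-HEPES (pH 7.4). Incubation was 1 h at 4 °C, followed by filtration.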
The target is the same in experiment [4]. In words: Binding affinity of compound on dopamine transporters of rat striated membranes using [3H]- mazindol. It counts as cell membranes, Membrane. Summed up: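 Striatal membrane homogenate was added to tubes holding drug and about 4 nM [3H]mazindol in Krebs-Ringer-HEPES (pH 7.4). Incubation was 1 h at 4 °C, followed by filtration. […] Values are the mean of 2–3 experiments.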

Experiment [5] concerns the target T2, Sodium-dependent serotonin transporter. The experiment is described as follows: Binding affinity for Serotonin transporter was determined by [3H]5-HT (serotonin) uptake by striated synaptosomes. Format: subcellular, Brain.
Experiment [6] has as its target Monoamine transporters; serotonin & dopamine (Rattus norvegicus) (UniProt P31652+P23977). In words: Ratio of Ki value for 5-HT to that of DA. It counts as protein assay.
In experiment [7] the target is T1, Sodium-dependent dopamine transporter. In words: Binding affinity for [3H]DA (Dopamine transporter) uptake by striated synaptosomes. It counts as subcellular, Brain. In short, it runs like this: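 Striatal synaptosomes in Krebs-Ringer-HEPES (125 mM NaCl, 4.8 mM KCl, 1.2 mM MgSO4, 25 mM HEPES, pH 7.4). After 30 min drug preincubation, [3H]DA was added at about 5 nM. Uptake lasted 5 min and ended by rapid filtration. […] Ki was derived by Cheng–Prusoff with Kd 57 nM. Values are the mean of 2–3 experiments.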

Experiment [8] shares this target. The description is as §1. The source holds these as a separate data set.
Experiment [9] has the same target. The experiment is described as follows: Inhibitory activity on dopamine transporter of rat striated membranes using [3H]- mazindol.

pIC50, pKi: −log10 of the molar value.

A word on the pIC50: it is −log10 of the IC50, conventionally taken in molar units. As a reminder, the pKi is the negative decadic logarithm of the Ki, by convention in mol/L. Low values mean a high Ki, high ones a low Ki.

Monoamine transporters; serotonin & dopamine (Rattus norvegicus), sequence (P23977 whole entry, looked up): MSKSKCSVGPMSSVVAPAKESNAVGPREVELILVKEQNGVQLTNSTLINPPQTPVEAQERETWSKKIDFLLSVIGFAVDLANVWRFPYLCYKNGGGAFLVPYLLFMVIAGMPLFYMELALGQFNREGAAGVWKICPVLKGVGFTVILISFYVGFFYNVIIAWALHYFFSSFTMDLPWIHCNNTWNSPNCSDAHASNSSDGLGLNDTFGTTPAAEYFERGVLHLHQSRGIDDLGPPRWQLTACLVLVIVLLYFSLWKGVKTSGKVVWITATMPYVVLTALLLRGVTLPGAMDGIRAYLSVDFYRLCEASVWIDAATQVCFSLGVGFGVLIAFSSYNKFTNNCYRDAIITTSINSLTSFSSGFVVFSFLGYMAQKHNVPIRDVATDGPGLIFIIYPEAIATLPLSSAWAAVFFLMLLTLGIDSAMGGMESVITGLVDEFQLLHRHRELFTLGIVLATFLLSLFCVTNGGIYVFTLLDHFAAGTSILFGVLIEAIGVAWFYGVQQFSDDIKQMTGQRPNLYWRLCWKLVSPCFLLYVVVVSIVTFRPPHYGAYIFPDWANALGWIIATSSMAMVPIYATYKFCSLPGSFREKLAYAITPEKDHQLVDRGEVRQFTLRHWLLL
Monoamine transporters; serotonin & dopamine (Rattus norvegicus), sequence (P31652 whole entry, looked up): as the sequence (P31652 whole entry) above
T1 sequence (P23977 whole entry): as the sequence (P23977 whole entry, looked up) above

As to `CCC[C@H]1C2CC[C@H](C[C@H]1c1ccccc1)N2C`, the pIC50 in experiment [1] is 7.49; in [2], 6.37; in [3] it was 6.85. Further, the pKi was 7.13 in experiment [4], 6.41 in [5] and 7.52 in experiment [7]. For the same compound, the Uptake ratio in experiment [6] stood at 12.9.

`CCC[C@H]1C(c2ccc(F)cc2)C[C@H]2CCC1N2C` (stereo not given in full): the pIC50 was 8.67 in experiment [1], 7.63 in experiment [2] and 8.00 in experiment [3]. For the same compound, the pKi in experiment [4] was 8.28; in experiment [5] it was 7.66; in experiment [7], 8.70. The Uptake ratio in experiment [6] came out at 10.9.

`CN1C2CC[C@@H]1CC(c1ccccc1)[C@@H]2c1ccccc1` (mixture of isomers) gave a pIC50 in [8] of 7.55.

Turning to `CCC[C@H]1C2CC[C@H](C[C@H]1c1ccc(C)cc1)N2C`, the pIC50 in experiment [1] is 7.89; in experiment [2], 7.26; in experiment [3], 7.74. The pKi in experiment [4] is 8.05; in experiment [5], 7.30; in [7], 7.93. The Uptake ratio in [6] is 4.25.

Consider `CN1C2CC[C@@H]1CC(c1ccccc1)[C@@H]2c1ccccc1` (stereo not given in full) [listing 1 of 2 here], for which the Uptake ratio in experiment [6] was determined as 38.1.

With `CCCC[C@H]1C2CC[C@H](C[C@H]1c1ccc(C)cc1)N2C`, the pIC50 in experiment [1] was 7.96; in experiment [2], 7.25; in [3], 7.67. In addition, the pKi is 7.94 in experiment [4], 7.29 in [5] and 8.00 in experiment [7]. The Uptake ratio in [6] stood at 5.1.

Consider `CN1C2CC[C@@H]1C[C@@H](c1ccc(F)cc1)[C@H]2c1ccccc1`, for which the figures for the pIC50 in experiment [1], in experiment [2] and in experiment [3] were 8.31, 6.87 and 7.94, respectively. Besides, the pKi in [4] is 8.22; in experiment [5], 6.91; in experiment [7], 8.34. The Uptake ratio in [6] amounted to 26.6.

For the compound `COC(=O)[C@H]1C(c2ccccc2)C[C@H]2CCC1N2C` (stereo not given in full), the figures for the pIC50 in [1] and in experiment [3] were 7.24 and 6.79, respectively. Moreover, the pKi was 7.05 in [4] and 7.27 in experiment [7].

On to `CCC[C@H]1C(c2ccc(C)cc2)C[C@H]2CCC1N2C` (stereo not given in full), for which the pIC50 in experiment [1] is 8.92; in experiment [2] it was 7.95; in experiment [3], 8.53. Moreover, the results for the pKi in experiment [4], in experiment [5] and in experiment [7] were 8.80, 7.99 and 8.96, respectively. The Uptake ratio in [6] came out at 9.35.

As to `Cc1ccc([C@@H]2C[C@H]3CCC([C@@H]2c2ccccc2)N3C)cc1`, the negative-log IC50 (pIC50) is 8.35 in experiment [1], 6.50 in experiment [2] and 8.26 in experiment [3]. For the same compound, the values for the pKi in [4], in experiment [5] and in experiment [7] were 8.54, 6.54 and 8.38, respectively. Also, in experiment [6], the Uptake ratio was found to be 68.9.

As to `CCCC[C@H]1C(c2ccc(C)cc2)C[C@H]2CCC1N2C` (stereo not given in full), the figures for the negative logarithm of the IC50 (pIC50) in experiment [1], in experiment [2] and in experiment [3] were 8.85, 7.78 and 8.46, respectively. Also, the results for the pKi in [4], in experiment [5] and in experiment [7] were 8.74, 7.82 and 8.88, respectively. Further, the Uptake ratio in experiment [6] is 11.5.

Take `CN1C2CC[C@@H]1CC(c1ccccc1)[C@@H]2c1ccccc1` (stereo not given in full) [listing 2 of 2 here]: the pIC50 in [1] was 7.51; in experiment [2], 5.92; in [3], 7.02. Further, the pKi in [4] is 7.30; in experiment [5], 5.96; in experiment [7], 7.54.

Take `CCC[C@H]1C2CC[C@H](C[C@H]1c1ccc(F)cc1)N2C`: the pIC50 was 7.88 in experiment [1], 6.96 in [2] and 7.43 in experiment [3]. For the same compound, the figures for the pKi in [4], in experiment [5] and in experiment [7] were 7.68, 7.00 and 7.92, respectively. Besides, the Uptake ratio in experiment [6] is 8.2.

As to `CN1C2CC[C@@H]1C[C@@H](c1ccccc1)[C@H]2c1ccccc1`, the pIC50 in experiment [1] is 7.90; in [2], 6.08; in experiment [3], 7.58. The pKi in [4] was 7.86; in experiment [5] it was 6.12; in [7], 7.93. In addition, the Uptake ratio in [6] worked out at 64.3.

`CCC[C@H]1C(c2ccccc2)C[C@H]2CCC1N2C` (stereo not given in full): the figures for the pIC50 in experiment [1], in experiment [2] and in experiment [3] were 8.13, 7.02 and 7.64, respectively. The figures for the pKi in [4], in experiment [5] and in experiment [7] were 7.91, 7.06 and 8.16, respectively. Besides, the Uptake ratio in [6] worked out at 12.6.

With `COC(=O)[C@@H]1C2CC[C@H](C[C@@H]1c1ccc(C)cc1)N2C`, the pIC50 was 8.13 in [1] and 7.98 in [9]. Also, the pKi in experiment [4] was 8.24; in [7], 8.16.

For `Cc1ccc(C2C[C@H]3CCC([C@H]2c2ccccc2)N3C)cc1` (stereo not given in full), the values for the pIC50 in [1], in experiment [2] and in experiment [3] were 8.51, 7.09 and 8.30, respectively. In addition, the figures for the pKi in [4], in [5] and in experiment [7] were 8.59, 7.13 and 8.54, respectively. In addition, in experiment [6], the Uptake ratio is 25.7.

The values are drawn from ChEMBL document CHEMBL1131420 (J Med Chem, 1998).
